According to ChEMBL document CHEMBL1140300, “Synthesis and pharmacological characterization of exo-2-(2'-chloro-5-pyridinyl)-7-(endo and exo)-aminobicyclo[2.2.1]heptanes as novel epibatidine analogues” (J Med Chem, 2005):

What was measured:
[1] = biological target: Neuronal acetylcholine receptor subunit alpha-7 (Homo sapiens, UniProt P36544); assay: Displacement of [125]iodoMLA from alpha-7 nAChR
[2] = biological target: Neuronal acetylcholine receptor; alpha4/beta2 (Rattus norvegicus, UniProt P09483+P12390); assay: Displacement of [3H]epibatidine from alpha4beta2 nAChR in rat cerebral cortex; format: tissue-based
Mus musculus [3] = assay: Antinociceptive activity in sc dosed mouse by hotplate method; format: functional
Outline: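 Mouse hot-plate at 55.0 °C, animal in 10 cm glass cylinder. Two control latencies ≥10 min apart (normal 8–12 s). End point is jumping or paw licking. Tested 5 min after sc injection across a dose range. Response as %MPE = [(test – control)/(maximum latency – control) × 100]. ED50 with 95% confidence limits by unweighted least-squares linear regression.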

Mus musculus [4] = assay: Antinociceptive activity in sc dosed mouse by tail-flick method; format: functional
Outline: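 Mouse tail-flick (D'Amour–Smith): tail exposed to heat lamp, latency to flick recorded. Control latency (2–4 s) taken per mouse before treatment, test latency after sc dosing. Response as %MPE = [(test – control)/(maximum latency – control) × 100]. ED50 with 95% confidence limits by unweighted least-squares linear regression.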

Mus musculus [5] = assay: Activity in sc dosed mouse by hypothermia test; format: functional
Outline: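 Rectal temperature in mice via thermistor probe inserted 24 mm, read just before and at several times after sc injection of saline or test compound. Change from pretreatment value per mouse. Ambient 21–24 °C. ED50 with 95% confidence limits by unweighted least-squares linear regression.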

Mus musculus [6] = assay: Effect on locomotor activity in sc dosed mouse; format: functional
Outline: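 Spontaneous activity: mice placed in individual photocell cages (28 × 16.5 cm) 5 min after sc dosing of 0.9% saline or test compound. Beam interruptions (two banks of eight cells) counted over the next 10 min.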

Sequence of Neuronal acetylcholine receptor subunit alpha-7 (P36544 whole entry): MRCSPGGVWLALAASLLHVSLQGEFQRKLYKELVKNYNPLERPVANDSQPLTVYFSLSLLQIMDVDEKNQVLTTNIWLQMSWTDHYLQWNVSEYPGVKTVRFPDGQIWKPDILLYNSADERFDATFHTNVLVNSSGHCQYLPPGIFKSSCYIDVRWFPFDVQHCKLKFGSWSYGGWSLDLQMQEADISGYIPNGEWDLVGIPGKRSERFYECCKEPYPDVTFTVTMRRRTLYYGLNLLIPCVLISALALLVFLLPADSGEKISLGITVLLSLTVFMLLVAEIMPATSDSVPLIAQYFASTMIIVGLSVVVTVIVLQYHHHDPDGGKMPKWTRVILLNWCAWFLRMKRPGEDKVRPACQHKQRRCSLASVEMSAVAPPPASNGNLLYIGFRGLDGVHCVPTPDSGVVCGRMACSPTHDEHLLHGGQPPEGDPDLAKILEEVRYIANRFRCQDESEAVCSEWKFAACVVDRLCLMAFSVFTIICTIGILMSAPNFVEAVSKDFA
Sequence of Neuronal acetylcholine receptor; alpha4/beta2 (P09483 whole entry): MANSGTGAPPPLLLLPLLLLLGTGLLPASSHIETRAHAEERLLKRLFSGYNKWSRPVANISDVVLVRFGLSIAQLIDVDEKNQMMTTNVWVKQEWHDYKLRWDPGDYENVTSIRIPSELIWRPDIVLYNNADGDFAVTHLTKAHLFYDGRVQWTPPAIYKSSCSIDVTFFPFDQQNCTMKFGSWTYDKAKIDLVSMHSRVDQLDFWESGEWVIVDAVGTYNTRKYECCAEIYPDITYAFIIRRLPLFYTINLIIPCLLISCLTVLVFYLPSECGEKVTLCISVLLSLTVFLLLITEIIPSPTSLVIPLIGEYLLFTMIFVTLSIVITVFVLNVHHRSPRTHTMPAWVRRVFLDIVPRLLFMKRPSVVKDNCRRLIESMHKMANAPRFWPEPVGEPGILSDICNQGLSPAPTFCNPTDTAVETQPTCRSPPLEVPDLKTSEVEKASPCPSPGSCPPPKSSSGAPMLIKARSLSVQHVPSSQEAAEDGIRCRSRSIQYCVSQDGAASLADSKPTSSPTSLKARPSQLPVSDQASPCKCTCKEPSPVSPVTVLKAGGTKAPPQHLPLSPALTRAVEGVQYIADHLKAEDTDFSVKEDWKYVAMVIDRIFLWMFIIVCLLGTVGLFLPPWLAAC
Sequence of Neuronal acetylcholine receptor; alpha4/beta2 (P12390 whole entry): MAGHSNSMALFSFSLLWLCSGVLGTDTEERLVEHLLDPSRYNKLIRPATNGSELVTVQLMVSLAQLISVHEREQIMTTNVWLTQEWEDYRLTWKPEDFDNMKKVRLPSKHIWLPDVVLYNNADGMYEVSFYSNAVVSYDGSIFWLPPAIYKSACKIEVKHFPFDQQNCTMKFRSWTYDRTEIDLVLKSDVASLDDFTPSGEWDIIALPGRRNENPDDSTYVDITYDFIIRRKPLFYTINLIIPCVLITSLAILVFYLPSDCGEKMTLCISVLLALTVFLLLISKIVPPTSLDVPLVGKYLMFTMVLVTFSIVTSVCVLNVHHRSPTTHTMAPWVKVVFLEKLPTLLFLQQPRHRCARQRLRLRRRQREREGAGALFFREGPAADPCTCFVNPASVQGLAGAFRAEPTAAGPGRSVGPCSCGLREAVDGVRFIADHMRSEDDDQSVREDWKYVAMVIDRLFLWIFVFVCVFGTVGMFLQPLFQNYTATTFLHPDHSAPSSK

| Structure (SMILES) | Ki [1] | Ki [2] | ED50 (Mus musculus [3]) | ED50 (Mus musculus [4]) | ED50 (Mus musculus [5]) | ED50 (Mus musculus [6]) |
| --- | --- | --- | --- | --- | --- | --- |
| Clc1ccc([C@H]2CC3CCC2[C@@H]3NCc2ccccc2)cn1 (relative stereo) | > 200 nM | > 1000 nM |  |  |  |  |
| Cl.Cl.Cl.N[C@H]1C2CCC1[C@@H](c1ccc(Cl)nc1)C2 (relative stereo) | > 700 nM | 8.2 nM | 2.9 mg/kg | 4.5 mg/kg | 3.4 mg/kg |  |
| Clc1ccc([C@H]2CC3CCC2[C@H]3NCc2ccccc2)cn1 (relative stereo) | > 700 nM | > 1000 nM |  |  |  |  |
| Cl.N[C@@H]1C2CCC1[C@@H](c1ccc(Cl)nc1)C2 (relative stereo) | > 700 nM | 10.9 nM | 4.4 mg/kg | 4.5 mg/kg | 2.3 mg/kg | 1.1 mg/kg |
| Cl.Clc1ccc([C@H]2CC3CCC2N3)cn1 (some centres undefined) [EPIBATIDINE HYDROCHLORIDE] | 198 nM |  | 0.004 mg/kg | 0.006 mg/kg | 0.004 mg/kg | 0.001 mg/kg |
| CN1CCC[C@H]1c1cccnc1.Cl [NICOTINE HYDROCHLORIDE] |  |  | 0.65 mg/kg | 1.3 mg/kg | 1 mg/kg | 0.5 mg/kg |
